Apaf-1 inh – inhibitors of human Apaf-1 apoptosome, primary screen, biochemical, DEVD-Rh110 fluorescence, uHTS. 330,000 compounds, 0.71% hits. reconstituted apoptosome caspase-3 activity. inhibition, % at 20 µM. Apoptotic protease-activating factor 1 (Homo sapiens), O14727; active = inhibition of at least 40% at 20 µM
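Material: cell-free apoptosome with Apaf-1, procaspase-3 and caspase-9; Buffer or medium: Hepes pH 7.5 with detergent and BSA; Reagent: cytochrome c trigger plus (Z-DEVD)2-Rh110 caspase-3 substrate; Times: compound with Apaf-1, dATP, procaspase-3 30 min, then 50 min reaction, room temperature; Technique: Rh110 fluorescence intensity.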
SENP8 block-1 – human SENP8 protease inhibitors, primary screen, biochemical, fluorescence, Nedd8 protein substrate, uHTS; Sentrin-specific protease 8 (Homo sapiens), Q96LD8; AID 602440, 2012; 360,000 compounds, 0.64% hits; inhibition, % at 20 µM; recombinant SENP8; in the data active = inhibition mostly above about 40%, no sharp cut-off; inactive = mostly below about 27%
Target sequence (Q96LD8 whole entry, looked up): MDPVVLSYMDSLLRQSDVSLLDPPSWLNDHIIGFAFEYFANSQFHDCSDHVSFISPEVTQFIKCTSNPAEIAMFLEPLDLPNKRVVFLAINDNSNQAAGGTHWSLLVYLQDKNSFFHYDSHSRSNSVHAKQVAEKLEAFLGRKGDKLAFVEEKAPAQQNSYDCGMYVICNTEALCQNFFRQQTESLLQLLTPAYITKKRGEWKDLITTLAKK
UBC13 inh – UBC13 polyubiquitin chain formation inhibitors, primary screen, biochemical, TR-FRET, uHTS. Ubiquitin-conjugating enzyme E2 N (Homo sapiens), P61088. inhibition, % at 20 µM. 330,000 compounds, 0.47% hits; in the data active = inhibition above about 45%, passing the limit was not always enough
Target sequence (P61088 whole entry, looked up): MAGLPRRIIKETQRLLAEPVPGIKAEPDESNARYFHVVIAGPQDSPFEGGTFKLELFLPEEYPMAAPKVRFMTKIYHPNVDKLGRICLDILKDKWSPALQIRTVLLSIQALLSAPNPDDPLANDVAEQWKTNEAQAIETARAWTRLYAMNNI
SENP7 block – SENP7 protease inhibitors, primary screen, biochemical, luminescence, uHTS. 330,000 compounds, 1.5% hits. recombinant SENP7, Z-RLRGG-aminoluciferin luminescence, 40 min. inhibition, % at 5 µM;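 active = inhibition above about 50% at the single test dose, limit read from the data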
SENP6 block – SENP6 protease inhibitors, primary screen, biochemical, luminescence, uHTS; Recombinant SENP6 catalytic domain, aminoluciferin luminescence; inhibition, % at 10 µM; 330,000 compounds, 1.8% hits;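 active = inhibition above about 50% at the single tested dose, limit read from the data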
SENP8 block-2 – SENP8 protease inhibitors, primary screen, biochemical, luminescence; Sentrin-specific protease 8 (Homo sapiens), Q96LD8; purified SENP8, Z-RLRGG-aminoluciferin cleavage; inhibition, % at 10 µM; 330,000 compounds, 1.2% hits; in the data active = inhibition above about 50%
SENP8 conf – SENP8 protease inhibitors, retest, confirmation, biochemical, luminescence, single concentration | 6,200 compounds, 40% hits | inhibition, % at 12.5 µM | Recombinant SENP8, Z-RLRGG-aminoluciferin luminescence, 60 min | shares compounds with SENP7 block;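 active = mean inhibition across replicates above about 50%, limit read from the data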
SENP6 conf – SENP6 protease inhibitors, confirmation, biochemical, luminescence, single concentration | AID 488915, 2010 | shares compounds with SENP7 block | recombinant SENP6, Z-RLRGG-aminoluciferin luminescence | 6,200 compounds, 58% hits | inhibition, % at 12.5 µM
SENP7 conf – SENP7 protease inhibitors, retest, confirmation, biochemical, luminescence, single concentration; shares compounds with SENP7 block; recombinant SENP7, Z-RLRGG-aminoluciferin luminescence, 40 min; inhibition, % at 12.5 µM; 6,200 compounds, 69% hits
Casp3 SENP sel – caspase-3 protease inhibitors, confirmation, selectivity assay for SENP inhibitor project, biochemical, single concentration. inhibition, % at 12.5 µM. shares compounds with SENP7 block. 6,200 compounds, 60% hits. purified caspase-3, Z-DEVD-aminoluciferin luminescence, 60 min;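 active = mean inhibition above about 50%, limit read from the data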
Target sequence (P42574 28-227 limits assumed): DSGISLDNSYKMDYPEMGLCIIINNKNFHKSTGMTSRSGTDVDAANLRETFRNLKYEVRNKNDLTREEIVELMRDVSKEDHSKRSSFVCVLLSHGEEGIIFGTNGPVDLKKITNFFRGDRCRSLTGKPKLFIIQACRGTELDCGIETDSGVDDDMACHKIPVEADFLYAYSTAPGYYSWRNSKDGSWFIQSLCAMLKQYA
Luc interf – interferes with luciferase luminescence in SENP counter-screen; inhibition, % at 12.5 µM; Pre-incubated SENP8/Z-RLRGG-aminoluciferin, luciferase luminescence interference; AID 488919; 6,200 compounds, 39% hits; shares compounds with SENP7 block;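 active = mean inhibition above about 50% when retested at one dose, limit read from the data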
Large screens that a line does not name were inactive (follow-up assays come after a bar, where shown). Hits are enriched below; roughly 3.1% of the tested compounds scored in any of these assays.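 The calls were made as follows, unless noted: active = mean inhibition above about 50% in the one-dose retest (limit read from the data); inactive = the rest.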

COC(=O)c1ccc2nc(-c3ccc(Cl)cc3)c(Cc3cccc(Cl)c3)n2c1	none (no result: Apaf-1 inh, UBC13 inh, SENP7 block, SENP6 block, SENP8 block-2)
COc1cccc(C(=O)Nc2ccc3ccccc3c2)c1	SENP7 block 91, SENP6 block 89, SENP8 block-2 86 | SENP8 conf inactive | SENP6 conf 86 | SENP7 conf 99 | Casp3 SENP sel 73 | Luc interf 84
N#CC(=C1CCCC1)c1nc(-c2ccccc2O)cs1	SENP7 block 90, SENP6 block 86, SENP8 block-2 63 | SENP8 conf inactive | SENP6 conf inactive | SENP7 conf inactive | Casp3 SENP sel 53 | Luc interf 55
CN1C(=O)CSc2ccc(NC(=O)N3CCc4ccccc43)cc21	SENP6 block 59 | SENP8 conf 57 | SENP6 conf 54 | SENP7 conf 85 | Casp3 SENP sel 62 | Luc interf 53
O=C(Nc1ccc(N2CCOCC2)cc1)c1nc2ccccc2s1	SENP7 block 98, SENP6 block 95, SENP8 block-2 75 | SENP8 conf inactive | SENP6 conf inactive | SENP7 conf inactive | Casp3 SENP sel inactive | Luc interf inactive
O=C(COC(=O)c1ccncc1)Nc1cccc(Cl)c1	none
COc1ccc(N(CC(=O)NCc2ccc3c(c2)OCO3)S(C)(=O)=O)cc1OC	SENP7 block 94 | SENP8 conf inactive | SENP6 conf inactive | SENP7 conf inactive | Casp3 SENP sel inactive | Luc interf inactive
Cc1cccc(OC(=O)Nc2ccc(C(=O)O)c(O)c2)c1	none (no result: Apaf-1 inh, UBC13 inh, SENP7 block, SENP6 block, SENP8 block-2)
OC1C2COC(O2)C2OC(c3ccccc3)OC12 (stereo not drawn)	none (no result: Apaf-1 inh, UBC13 inh, SENP7 block, SENP6 block, SENP8 block-2)
C[C@H]1CN([C@@H](C)CO)C(=O)CCCn2cc(nn2)CO[C@@H]1CN(C)C(=O)Oc1ccccc1	none (no result: Apaf-1 inh, UBC13 inh, SENP7 block, SENP6 block, SENP8 block-2)
Cc1ccccc1NC(=S)c1nc2ccccc2[nH]1	none (no result: Apaf-1 inh, UBC13 inh, SENP7 block, SENP6 block, SENP8 block-2)
Cc1ccc(S(=O)(=O)Oc2ccccc2/C=N/NC(N)=S)cc1	SENP7 block 70 | SENP8 conf inactive | SENP6 conf inactive | SENP7 conf inactive | Casp3 SENP sel inactive | Luc interf inactive
Cc1[nH]n(-c2ccc([N+](=O)[O-])cc2)c(=O)c1C=NCCN1CCN(C(=O)c2cccc(F)c2)CC1	SENP7 block 88, SENP6 block 90, SENP8 block-2 67 | SENP8 conf inactive | SENP6 conf inactive | SENP7 conf inactive | Casp3 SENP sel inactive | Luc interf 57
CCCCCn1nnnc1C1(C)CCC(=O)N1Cc1ccco1 (stereo not drawn)	none (no result: Apaf-1 inh, UBC13 inh, SENP7 block, SENP6 block, SENP8 block-2)
Cc1ccccc1NC(=O)c1cc2ccccn2n1	SENP7 block 67, SENP8 block-2 62 | SENP8 conf 72 | SENP6 conf 70 | SENP7 conf 89 | Casp3 SENP sel 87 | Luc interf 74
CCOC(=O)C1CCN(c2ccc(-c3cccs3)nn2)CC1	SENP7 block 95, SENP6 block 96, SENP8 block-2 91 | SENP8 conf 94 | SENP6 conf 94 | SENP7 conf 100 | Casp3 SENP sel 96 | Luc interf 90
Cc1cccc(Nc2ccccc2C(=O)OCC(=O)NCc2ccco2)c1C	none
O=C(Nc1cccc(O)c1)C(=O)Nc1ccccn1	SENP7 block 97, SENP6 block 96, SENP8 block-2 87 | SENP8 conf 93 | SENP6 conf 93 | SENP7 conf 100 | Casp3 SENP sel 96 | Luc interf 82
Cn1c(O)c(C=Nc2ccc(N3CCOCC3)cc2)c(=O)n(C)c1=S	none (no result: Apaf-1 inh, UBC13 inh, SENP7 block, SENP6 block, SENP8 block-2)
COc1cccc(C(=O)/C=C/Nc2cccc(O)c2)c1	SENP7 block 99.8, SENP6 block 96.3, SENP8 block-2 95.4 | SENP8 conf 99.0 | SENP6 conf 100.2 | SENP7 conf 103.3 | Casp3 SENP sel 97.8 | Luc interf 97.9
O=C(Nc1cccc(Br)c1)c1cccc(OC(=S)N2CCOCC2)c1	SENP7 block 54.7, SENP6 block 56.8 | SENP8 conf inactive | SENP6 conf inactive | SENP7 conf 74.2 | Casp3 SENP sel inactive | Luc interf 51.1
O=C(Nc1ccc2c(c1)CCC2)c1ccccc1F	SENP7 block 80, SENP6 block 92, SENP8 block-2 70 | SENP8 conf inactive | SENP6 conf 86 | SENP7 conf 99 | Casp3 SENP sel 85 | Luc interf 85
CCCCc1ccc(NC(=O)c2cnccn2)cc1	SENP7 block 92, SENP6 block 85, SENP8 block-2 85 | SENP8 conf 92 | SENP6 conf 95 | SENP7 conf 101 | Casp3 SENP sel 86 | Luc interf 58
Cc1cc(C)nc(NC(=O)/C=C/c2ccc3c(c2)OCO3)c1	SENP7 block 90.5, SENP6 block 86.2, SENP8 block-2 71.1 | SENP8 conf inactive | SENP6 conf 72.9 | SENP7 conf 99.8 | Casp3 SENP sel 87.5 | Luc interf 51.7
Cc1cccc(C(=O)NC(=S)NNC(=O)c2ccccc2Cl)c1	none
CCOC(=O)c1sc(NC(=O)c2cc3ccccc3o2)nc1C	none
Brc1ccc(-c2noc(C3CCCCC3)n2)cc1	none
COc1ccc(-n2cnc3ccccc32)cc1	none
Cc1cccc2cc(/C=N/Nc3ccc(C(=O)O)cc3)c(Cl)nc12	SENP6 block 83, SENP8 block-2 77 | SENP8 conf 88 | SENP6 conf 90 | SENP7 conf 89 | Casp3 SENP sel 72 | Luc interf inactive
O=C(Nc1cccc(C(=O)O)c1)Nc1cccc2ccccc12	none
C(=C\c1nc(-c2cccnc2)no1)/c1ccccc1	none
